Source: ChEMBL document CHEMBL3864121, “Development of ebsulfur analogues as potent antibacterials against methicillin-resistant Staphylococcus aureus” (Bioorg Med Chem, 2016)
In brackets after ≈: the same amount, converted by molar mass. Activity calls are given as the source filed them. The rule behind the calls is not given here.

Tests used:
Staphylococcus aureus [1] = assay: Antibacterial activity against methicillin-sensitive Staphylococcus aureus ATCC 6538 measured after overnight incubation by broth double-dilution method; format: functional
How it was run: (§1)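 MIC by broth double-dilution in liquid Mueller-Hinton medium. Values are reported in µg/mL.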

Staphylococcus aureus [2] = assay: Antibacterial activity against methicillin-sensitive Staphylococcus aureus ATCC 25923 measured after overnight incubation by broth double-dilution method; format: functional; how it was run: as §1
Staphylococcus aureus [3] = assay: Antibacterial activity against methicillin-sensitive Staphylococcus aureus ATCC 29213 measured after overnight incubation by broth double-dilution method; format: functional; how it was run: as §1
Staphylococcus aureus [4] = assay: Antibacterial activity against methicillin-resistant Staphylococcus aureus ATCC 33591 measured after overnight incubation by broth double-dilution method; format: functional; how it was run: as §1
Staphylococcus aureus [5] = assay: Antibacterial activity against methicillin-resistant Staphylococcus aureus 1 measured after overnight incubation by broth double-dilution method; format: functional; how it was run: as §1
Staphylococcus aureus [6] = assay: Antibacterial activity against methicillin-resistant Staphylococcus aureus 2 measured after overnight incubation by broth double-dilution method; format: functional; how it was run: as §1
Staphylococcus aureus [7] = assay: Antibacterial activity against methicillin-resistant Staphylococcus aureus BRS3 measured after overnight incubation by broth double-dilution method; format: functional; how it was run: as §1
Staphylococcus aureus [8] = assay: Antibacterial activity against methicillin-resistant Staphylococcus aureus C1 measured after overnight incubation by broth double-dilution method; format: functional; how it was run: as §1
Staphylococcus aureus [9] = assay: Antibacterial activity against methicillin-resistant Staphylococcus aureus C2 measured after overnight incubation by broth double-dilution method; format: functional; how it was run: as §1
Staphylococcus aureus [10] = assay: Antibacterial activity against methicillin-resistant Staphylococcus aureus C7 measured after overnight incubation by broth double-dilution method; format: functional; how it was run: as §1
Staphylococcus aureus [11] = assay: Antibacterial activity against methicillin-resistant Staphylococcus aureus C14 measured after overnight incubation by broth double-dilution method; format: functional; how it was run: as §1
Staphylococcus aureus [12] = assay: Antibacterial activity against methicillin-resistant Staphylococcus aureus C16 measured after overnight incubation by broth double-dilution method; format: functional; how it was run: as §1
Staphylococcus aureus [13] = assay: Antibacterial activity against methicillin-resistant Staphylococcus aureus C19 measured after overnight incubation by broth double-dilution method; format: functional; how it was run: as §1
Staphylococcus aureus [14] = assay: Antibacterial activity against methicillin-resistant Staphylococcus aureus G1 measured after overnight incubation by broth double-dilution method; format: functional; how it was run: as §1
Staphylococcus aureus [15] = assay: Antibacterial activity against methicillin-resistant Staphylococcus aureus G6 measured after overnight incubation by broth double-dilution method; format: functional; how it was run: as §1
Staphylococcus aureus [16] = assay: Antibacterial activity against methicillin-resistant Staphylococcus aureus G12 measured after overnight incubation by broth double-dilution method; format: functional; how it was run: as §1
Staphylococcus aureus [17] = assay: Antibacterial activity against methicillin-resistant Staphylococcus aureus G14 measured after overnight incubation by broth double-dilution method; format: functional; how it was run: as §1
Staphylococcus aureus [18] = assay: Antibacterial activity against methicillin-resistant Staphylococcus aureus NRS4 measured after overnight incubation by broth double-dilution method; format: functional; how it was run: as §1
Staphylococcus aureus [19] = assay: Antibacterial activity against methicillin-resistant Staphylococcus aureus NRS51 measured after overnight incubation by broth double-dilution method; format: functional; how it was run: as §1
Staphylococcus aureus [20] = assay: Antibacterial activity against methicillin-resistant Staphylococcus aureus NRS77 measured after overnight incubation by broth double-dilution method; format: functional; how it was run: as §1
Staphylococcus aureus [21] = assay: Antibacterial activity against methicillin-resistant Staphylococcus aureus S14 measured after overnight incubation by broth double-dilution method; format: functional; how it was run: as §1
Staphylococcus aureus [22] = assay: Antibacterial activity against methicillin-resistant Staphylococcus aureus S17 measured after overnight incubation by broth double-dilution method; format: functional; how it was run: as §1
Staphylococcus aureus [23] = assay: Antibacterial activity against methicillin-resistant Staphylococcus aureus S22 measured after overnight incubation by broth double-dilution method; format: functional; how it was run: as §1
Staphylococcus aureus [24] = assay: Antibacterial activity against methicillin-resistant Staphylococcus aureus S24 measured after overnight incubation by broth double-dilution method; format: functional; how it was run: as §1
Staphylococcus aureus [25] = assay: Antibacterial activity against methicillin-resistant Staphylococcus aureus USA100 measured after overnight incubation by broth double-dilution method; format: functional; how it was run: as §1
Staphylococcus aureus [26] = assay: Antibacterial activity against methicillin-resistant Staphylococcus aureus USA200 measured after overnight incubation by broth double-dilution method; format: functional; how it was run: as §1
Staphylococcus aureus [27] = assay: Antibacterial activity against methicillin-resistant Staphylococcus aureus USA300 measured after overnight incubation by broth double-dilution method; format: functional; how it was run: as §1
Staphylococcus aureus [28] = assay: Antibacterial activity against methicillin-resistant Staphylococcus aureus USA600 measured after overnight incubation by broth double-dilution method; format: functional; how it was run: as §1
[29] = test system: Staphylococcus epidermidis; assay: Antibacterial activity against Staphylococcus epidermidis ATCC 35984 measured after overnight incubation by broth double-dilution method; format: functional; details: RP62A
How it was run: (§2)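 MIC by broth double-dilution in Mueller-Hinton medium. Re-testing at the time-kill inoculum used 1×10^6 CFU/mL.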

Enterococcus faecalis [30] = assay: Antibacterial activity against Enterococcus faecalis ATCC 29212 measured after overnight incubation by broth double-dilution method; format: functional; how it was run: as §2
Enterococcus faecalis [31] = assay: Antibacterial activity against Enterococcus faecalis ATCC 49533 measured after overnight incubation by broth double-dilution method; format: functional; how it was run: as §2
Enterococcus faecium = assay: Antibacterial activity against Enterococcus faecium BM4105-RF measured after overnight incubation by broth double-dilution method; format: functional; how it was run: as §1
Enterococcus = assay: Antibacterial activity against Vancomycin-resistant Enterococcus measured after overnight incubation by broth double-dilution method; format: functional; how it was run: as §1
Listeria monocytogenes = assay: Antibacterial activity against Listeria monocytogenes ATCC 19115 measured after overnight incubation by broth double-dilution method; format: functional; how it was run: as §2
[32] = test system: Mycolicibacterium smegmatis; assay: Antibacterial activity against Mycobacterium smegmatis MC2-155 measured after overnight incubation by broth double-dilution method; format: functional; details: str. MC2 155; how it was run: as §1
Staphylococcus aureus [33] = assay: Bacteriostatic activity against methicillin-resistant Staphylococcus aureus S22 at 0.5 times MIC measured up to 3 to 6 hrs by time kill analysis; format: functional
Staphylococcus aureus [34] = assay: Bacteriostatic activity against methicillin-resistant Staphylococcus aureus S22 at MIC measured up to 3 to 6 hrs by time kill analysis; format: functional
Staphylococcus aureus [35] = assay: Bacteriostatic activity against methicillin-resistant Staphylococcus aureus S22 at 4 times MIC measured after 24 hrs by time kill analysis; format: functional
Staphylococcus aureus [36] = assay: Antibiofilm activity against methicillin-sensitive Staphylococcus aureus ATCC 6538 assessed as reduction of biofilm at […] measured after 24 hrs by crystal violet staining based method relative to control; format: functional; parameters: scale not given: the % may be the effect or the level left
[37] = Cytotoxicity against mouse RBCs assessed as hemolysis up to […] measured after 1 hr; format: toxicity, Erythrocyte; details: mouse red blood cells, read-out: Activity
Mus musculus = species on record: Mus musculus; assay: Cytotoxicity against mouse RBCs assessed as hemolysis at 0.24 to 31.2 ug/ml measured after 1 hr; format: toxicity; details: erythrocyte
How it was run: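 Murine red blood cells were exposed to compounds at various concentrations, with amikacin as a control. Percent hemolysis was scored against untreated cells (0%) and 1% Triton X (100%).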

[38] = Cytotoxicity against HEK293 cells assessed as cell death at […] measured after 24 hrs by resazurin dye-based fluorescence analysis relative to untreated control; format: toxicity; details: human, hek293, 24 h
[39] = test system: Staphylococcus epidermidis RP62A; assay: Inhibition of thioredoxin reductase in Staphylococcus epidermidis ATCC 35984 assessed as induction of ROS production at 1 to 4 times MIC measured after 1 hr by DCFH-DA staining-based fluorescence microscopic analysis
How it was run: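 Untreated cells served as the negative control and 1 mM H2O2 as the positive control. Cells were stained with DCFH-DA (40 µg/mL) and ROS were visualized by fluorescence microscopy.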

Staphylococcus aureus [40] = assay: Antibacterial activity against methicillin-resistant Staphylococcus aureus S22 using 1 10^6CFU/ml measured after overnight incubation by broth double-dilution method; format: functional

CCCCCCCCn1sc2ccccc2c1=O
MIC (Staphylococcus aureus [1]): 1 µg/mL (≈ 3.8 µM)
MIC (Staphylococcus aureus [2]): 1 µg/mL (≈ 3.8 µM)
MIC (Staphylococcus aureus [3]): 1 µg/mL (≈ 3.8 µM)
MIC (Staphylococcus aureus [4]): 0.5 µg/mL (≈ 1.9 µM)
MIC (Staphylococcus aureus [5]): 0.5 µg/mL (≈ 1.9 µM)
MIC (Staphylococcus aureus [6]): 1 µg/mL (≈ 3.8 µM)
MIC (Staphylococcus aureus [7]): 1 µg/mL (≈ 3.8 µM)
MIC (Staphylococcus aureus [8]): 1 µg/mL (≈ 3.8 µM)
MIC (Staphylococcus aureus [9]): 0.5 µg/mL (≈ 1.9 µM)
MIC (Staphylococcus aureus [10]): 1 µg/mL (≈ 3.8 µM)
MIC (Staphylococcus aureus [11]): 1 µg/mL (≈ 3.8 µM)
MIC (Staphylococcus aureus [12]): 2 µg/mL (≈ 7.59 µM)
MIC (Staphylococcus aureus [13]): 0.5 µg/mL (≈ 1.9 µM)
MIC (Staphylococcus aureus [14]): ≤ 0.25 µg/mL
MIC (Staphylococcus aureus [15]): 1 µg/mL (≈ 3.8 µM)
MIC (Staphylococcus aureus [16]): 1 µg/mL (≈ 3.8 µM)
MIC (Staphylococcus aureus [17]): 1 µg/mL (≈ 3.8 µM)
MIC (Staphylococcus aureus [18]): 1 µg/mL (≈ 3.8 µM)
MIC (Staphylococcus aureus [19]): 1 µg/mL (≈ 3.8 µM)
MIC (Staphylococcus aureus [20]): 1 µg/mL (≈ 3.8 µM)
MIC (Staphylococcus aureus [21]): ≤ 0.25 µg/mL
MIC (Staphylococcus aureus [22]): 1 µg/mL (≈ 3.8 µM)
MIC (Staphylococcus aureus [23]): 1 µg/mL (≈ 3.8 µM)
MIC (Staphylococcus aureus [24]): 1 µg/mL (≈ 3.8 µM)
MIC (Staphylococcus aureus [25]): 2 µg/mL (≈ 7.59 µM)
MIC (Staphylococcus aureus [26]): 3.9 µg/mL (≈ 14.8 µM)
MIC (Staphylococcus aureus [27]): 2 µg/mL (≈ 7.59 µM)
MIC (Staphylococcus aureus [28]): 3.9 µg/mL (≈ 14.8 µM)
MIC [29]: 1 µg/mL (≈ 3.8 µM)
MIC (Enterococcus faecalis [30]): > 125 µg/mL
MIC (Enterococcus faecalis [31]): > 125 µg/mL
MIC (Enterococcus faecium): 2 µg/mL (≈ 7.59 µM)
MIC (Enterococcus): 0.5 µg/mL (≈ 1.9 µM)
MIC (Listeria monocytogenes): 1 µg/mL (≈ 3.8 µM)
MIC [32]: 2 µg/mL (≈ 7.59 µM)
Activity (Staphylococcus aureus [33]): Active
Activity (Staphylococcus aureus [34]): Active
Activity (Staphylococcus aureus [35]): Active
Activity (Staphylococcus aureus [36]): 40%
hemolysis at 1 h [37]: ≤ 20%
Activity (Mus musculus): Non-Toxic
Activity [38]: > 20%
Activity [39]: Active
Activity (Staphylococcus aureus [40]): Active
